The list is not random: actives were taken first. Their share in the collection is about 1.6%.
ABCG2 inh – blocks JC-1 efflux by human ABCG2 transporter. AID 1325. inhibition, % at 6.6 µM. actives 0.1% (n = 190,000). IgMXP3 cells, flow cytometry;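 active means inhibition above 80%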
Target sequence (Q9UNQ0 whole entry, looked up): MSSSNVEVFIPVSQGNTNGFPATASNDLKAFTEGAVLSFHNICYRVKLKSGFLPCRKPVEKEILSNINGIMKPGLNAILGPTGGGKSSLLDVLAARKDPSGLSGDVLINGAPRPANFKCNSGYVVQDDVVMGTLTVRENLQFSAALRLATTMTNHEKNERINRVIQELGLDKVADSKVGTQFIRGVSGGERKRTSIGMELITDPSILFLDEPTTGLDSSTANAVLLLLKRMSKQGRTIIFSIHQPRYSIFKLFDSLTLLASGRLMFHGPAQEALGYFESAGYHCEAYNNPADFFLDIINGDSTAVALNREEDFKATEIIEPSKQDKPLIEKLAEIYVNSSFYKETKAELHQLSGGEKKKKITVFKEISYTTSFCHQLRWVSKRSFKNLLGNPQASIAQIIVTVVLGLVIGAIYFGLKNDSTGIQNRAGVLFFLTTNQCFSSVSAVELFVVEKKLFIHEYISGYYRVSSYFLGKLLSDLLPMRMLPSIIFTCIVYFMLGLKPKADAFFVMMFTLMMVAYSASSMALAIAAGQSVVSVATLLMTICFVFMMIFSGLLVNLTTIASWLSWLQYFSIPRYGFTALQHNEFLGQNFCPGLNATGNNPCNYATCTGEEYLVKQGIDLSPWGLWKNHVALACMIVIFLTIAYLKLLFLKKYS
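test system = two drug-resistant human cell lines, ABCG2 and ABCB1 | amount = 3 million cells/mL final, two lines in 1:1 ratio | reagent = JC-1 transporter substrate | doses = one concentration, 6.6 µM final | incubation = 10 min at 25 °C | signal = flow cytometric JC-1 green MFI at 530 nm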
ABCB1 block – blocks JC-1 efflux by human ABCB1 transporter | CCRF-Adr cells, flow cytometry | inhibition, % at 6.6 µM | actives 0.067% (n = 190,000); in the data active means inhibition above about 40%;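 further: higher value means more JC-1 retained so stronger ABCB1 efflux block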
NCF1 inh – p47phox (human) inhibition. P14598. p47phox/p22phox peptide binding, fluorescence polarization, 2 h. inhibition, % at 24.7 µM. actives 0.53% (n = 220,000);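 active means inhibition above about 30%, limit read from the data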
Efa HMGR inh – blocks class II HMG-CoA reductase of Enterococcus faecalis. AID 1066. actives 0.41% (n = 190,000). purified E. faecalis HMGR, NADPH absorbance 340 nm kinetic. inhibition, % at 10 µM;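 active means inhibition above a set limit, the median over all tested compounds plus 3 SD, cut at about 9.5% in these data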;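 further: enzyme runs in reverse so mevalonate oxidation gives rising NADPH absorbance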
Diaphorase inh – counter-screen for diaphorase-based assays: diaphorase inhibitors and chemical oxidizers; diaphorase resazurin-to-resorufin fluorescence, NADH, 16 min; bacterial (C. kluyveri) enzyme, not human; inhibition, % at 20 µM; actives 0.69% (n = 190,000);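 active means primary screen inhibition at 20 µM above a set limit, cut at about 50% in these data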
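Benchmarks: positive control wells lacking NADH, neutral wells with DMSO only. System: bacterial diaphorase enzyme (C. kluyveri). Input: 0.14 U/mL diaphorase, enzyme working solution. Detection: resorufin fluorescence, excitation 544 nm, emission 590 nm. Times: 16-min room-temperature incubation before reading.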
Diaphorase act – counter-screen for diaphorase-based assays: diaphorase activators and chemical reducers; Diaphorase/resazurin coupled assay, resorufin fluorescence, 16 min; stronger effect = higher value; 1 = vehicle wells, 0 = NADH-free wells; activation factor at 20 µM; actives 0.005% (n = 190,000);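 active means diaphorase activity raised at least twofold by the compound at 20 µM; inactive means activation factor below 2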
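Material: bacterial diaphorase enzyme (C. kluyveri); amount: enzyme 0.07 U/mL final; reagent: NADH substrate 0.114 mM plus resazurin dye 0.1 mM, final; doses: single compound dose of 20 µM, 1% DMSO final; timing: 16 min enzyme reaction, ambient temperature; measured by: fluorescence of resorufin, 544 nm excitation, 590 nm emission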
ABCB1 single pt – confirmation of human ABCB1 transporter inhibitors, ABCG2 counter-screen. shares compounds with ABCG2 inh. CCRF-Adr cells, JC-1 efflux, flow cytometry. AID 1451. actives 7% (n = 270). inhibition, % at 6.6 µM;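 active means inhibition of pump activity above 50%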
ABCG2 confirm – inhibits human ABCG2 efflux, confirmed at single point; shares compounds with ABCG2 inh; IgMXP3 cells, JC-1 efflux, flow cytometry; inhibition, % at 6.6 µM; actives 6% (n = 270); AID 1453;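 active means inhibition above 50%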
IgMXP3 fluor – IgMXP3 autofluorescence flag for ABCG2 confirmation | fluorescence at 6.6 µM | IgMXP3 cells, compound autofluorescence 488/530 nm, flow; stronger effect = higher value | shares compounds with ABCG2 inh | actives 30% (n = 270);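 active means fluorescence in ABCG2-expressing cells above the plate's control-well mean plus 3 SD, cut at about 15 in these data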
CCRF-Adr fluor – counter-screen for ABCB1 inhibitors: compound fluorescence in CCRF-Adr cells; shares compounds with ABCG2 inh; compound autofluorescence 488/530 nm, flow cytometry; stronger effect = higher value; fluorescence at 6.6 µM; actives 30% (n = 270);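 active means fluorescence beyond the plate control mean plus 3 SD, with a fluorescence-to-maximum score over 2, cut at about 25 in these data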
Of the large screens only hits and unclear results are named; the others gave an inactive call (follow-up assays come after a bar, where shown).

Cc1cc(C)n(-c2ccc(Cl)c(C(=O)Nc3cc(C(F)(F)F)ccc3Cl)n2)n1	ABCG2 inh 116 | ABCB1 single pt inactive | ABCG2 confirm inactive | IgMXP3 fluor inactive | CCRF-Adr fluor inactive
CCOc1ccccc1NC(=O)C(OC(=O)c1ccc(O)cc1)c1ccccc1 (stereo unspecified)	none
Cc1c(C(=O)Nc2ccc(F)cc2)c2ccccn2c1CCc1ccncc1	none | ABCB1 single pt inactive | ABCG2 confirm inactive | IgMXP3 fluor inactive | CCRF-Adr fluor inactive
COc1ccc(OCC(=O)Nc2ccccc2C(=O)N2CCOCC2)cc1	ABCB1 block 60 | ABCB1 single pt inactive | ABCG2 confirm inactive | IgMXP3 fluor inactive | CCRF-Adr fluor inactive
CCN1/C(=C/C=C/c2oc3ccc4ccccc4c3[n+]2CC)Oc2ccc3ccccc3c21	ABCG2 inh 184 | ABCB1 single pt 69 | ABCG2 confirm inactive | IgMXP3 fluor 546 | CCRF-Adr fluor 228
CC(=O)Oc1c(/C=C(\C#N)C(N)=O)[nH]c2ccccc12	ABCG2 inh 200, ABCB1 block 163 | ABCB1 single pt inactive | ABCG2 confirm inactive | IgMXP3 fluor 132 | CCRF-Adr fluor 272
CCCN1C(=O)/C(=C/c2c(NCCCOC(C)C)nc3c(C)cccn3c2=O)SC1=S	ABCG2 inh 89, ABCB1 block 62 | ABCB1 single pt inactive | ABCG2 confirm inactive | IgMXP3 fluor 141 | CCRF-Adr fluor 178
CCCNS(=O)(=O)c1ccc(OCC(=O)NCCC2=CCCCC2)cc1	none
C/C(N)=C(/C#N)C(=O)COC(=O)CSc1ccc2ccccc2c1	none
COc1cc(/C=N/NC(=O)c2ccncc2)ccc1OCc1cnc(Cl)s1	none
O=C(Nc1ccc2c(c1)OCCO2)C1CCCN(S(=O)(=O)c2cccs2)C1 (stereo unspecified)	none
CCOC(=O)c1c(-c2ccc(C)cc2)csc1NC(=O)/C(C#N)=C/c1ccc(O)c(OC)c1	ABCG2 inh 132, ABCB1 block 117 | ABCB1 single pt inactive | ABCG2 confirm inactive | IgMXP3 fluor 80 | CCRF-Adr fluor 222
COC(=O)C1=C(C)NC(C)=C(C(=O)OC)C1c1ccc(-c2cccc(Cl)c2Cl)o1	ABCG2 inh 85 | ABCB1 single pt inactive | ABCG2 confirm inactive | IgMXP3 fluor inactive | CCRF-Adr fluor inactive
COc1ccc(S(=O)(=O)c2cnc3ccc(OC)cc3c2N2CCC3(CC2)OCCO3)cc1	ABCG2 inh 92 | ABCB1 single pt inactive | ABCG2 confirm inactive | IgMXP3 fluor inactive | CCRF-Adr fluor inactive
COc1ccc(C2=CC3=C(Br)C(=O)C(C)(OC(=O)C4CCCC4)C(=O)C3=CO2)cc1 (stereo unspecified)	none (no result: ABCG2 inh, ABCB1 block, Efa HMGR inh, Diaphorase inh, Diaphorase act)
O=C(c1cccs1)N1CCC(Cc2ccccc2)CC1	none
COCCn1c(SCC(=O)N2CCc3ccccc3C2)nc2cc(Cl)ccc2c1=O	none | ABCB1 single pt inactive | ABCG2 confirm inactive | IgMXP3 fluor inactive | CCRF-Adr fluor inactive
Cc1cc(NC(=O)Cc2cccs2)no1	none
CCOc1nc(SCCOc2ccc(C)cc2)nc(N(C)C)n1	ABCG2 inh 103 | ABCB1 single pt inactive | ABCG2 confirm inactive | IgMXP3 fluor inactive | CCRF-Adr fluor inactive
CCN(CC)P(=O)(Nc1cccc(C(F)(F)F)c1)c1ccc(N(C)C)cc1NC(=O)c1ccco1 (stereo unspecified)	ABCB1 block 56 | ABCB1 single pt 62 | ABCG2 confirm inactive | IgMXP3 fluor inactive | CCRF-Adr fluor 37
N/C(=N\OS(=O)(=O)c1ccccc1)c1ccccn1	none
Cc1ccc(C(=O)O/N=C2\CCSc3ccc(C)cc32)cc1	none
COC(=O)c1nnn(-c2ccccc2)c1N	none
Fc1ccc(NC(=S)Nc2cccc3cnccc23)cc1	none
O=C(O)c1cc(Br)ccc1NN=C1CCCCC1	none
CCOc1ccc(N2C(=O)C3ON(c4ccccc4)C(c4cccs4)C3C2=O)cc1 (stereo unspecified)	ABCB1 block 95 (no result: Diaphorase inh, Diaphorase act) | ABCB1 single pt inactive | ABCG2 confirm inactive | IgMXP3 fluor inactive | CCRF-Adr fluor inactive
COc1ccc(CC(=O)OCC(=O)Nc2ccc(N3CCOCC3)cc2)cc1	none (no result: ABCG2 inh, ABCB1 block, Efa HMGR inh, Diaphorase inh, Diaphorase act)
CCOc1ccccc1NC(=O)C(OC(=O)c1ccc(N(C)C)cc1)c1ccccc1 (stereo unspecified)	ABCG2 inh 117 | ABCB1 single pt inactive | ABCG2 confirm 63 | IgMXP3 fluor inactive | CCRF-Adr fluor inactive
COc1cc(SC)ccc1C(=O)Nc1ccccc1	ABCG2 inh 84 | ABCB1 single pt inactive | ABCG2 confirm inactive | IgMXP3 fluor 18 | CCRF-Adr fluor 30
C=CCn1c(-c2ccccc2)c[nH]c1=S	none
COc1ccc(OCCCC(=O)Nc2ccc3c(c2)OCO3)cc1	none
CN(C)c1ccc(/C=C/C(=O)c2cccc(Br)c2)cc1	none | ABCB1 single pt inactive | ABCG2 confirm inactive | IgMXP3 fluor 19 | CCRF-Adr fluor 103
COc1ccc(NC(=S)NCc2cccn2C)cc1	none | ABCB1 single pt inactive | ABCG2 confirm inactive | IgMXP3 fluor inactive | CCRF-Adr fluor inactive
O=C(Nc1nncs1)C1(c2ccccc2)CCCC1	none
Oc1ccccc1C1Nc2cccc3cccc(c23)N1	none
FC(F)Oc1ccc(-c2c[n+]3c(n2-c2ccccc2)CCCCC3)cc1	none (no result: ABCG2 inh, ABCB1 block, Efa HMGR inh, Diaphorase inh, Diaphorase act)
N#CC(C#N)=C(Nc1ccc(F)cc1)SCc1cccc(F)c1	none
CC(=O)Nc1ncc(Cc2cccc(Cl)c2Cl)s1	none
CC[n+]1c(/C=C/c2c[nH]c3ccccc23)ccc2cc(C)ccc21	ABCG2 inh 84 | ABCB1 single pt inactive | ABCG2 confirm inactive | IgMXP3 fluor 194 | CCRF-Adr fluor 62
O=C(CSc1nc(-c2ccccc2)nc2ccccc12)Nc1cccc(C(=O)O)c1	none
CCC(NC(=O)CCl)c1ccc(C)cc1 (stereo unspecified)	none | ABCB1 single pt inactive | ABCG2 confirm inactive | IgMXP3 fluor inactive | CCRF-Adr fluor inactive

High-throughput results (PubChem)
